Assay results pooled from the literature.
Lines come from different studies, so protocols differ.
Observed: metabolic stability
Host: human
Sample: liver microsomes

| SMILES | conditions | microsomal CLint |
| --- | --- | --- |
| O=C(O)Cc1ccccc1Nc1c(Cl)cccc1Cl | 2 µM, pH 7.4 | 201 µL/min/mg |
| O=c1c2ccc(OCc3cccc(C(F)(F)F)c3)cc2[nH]c2ccc(Cl)c(F)c12 | 1 µM, pH 7.4 | 2.73 µL/min/mg |
| CC(C)N(c1ccc(Cl)c(F)c1)c1ccc(NC(=O)CN(C)c2ccccc2N2CCCC2=O)cn1 |  | 287 µL/min/mg |
| N[C@H](COCC(=O)N1CCC[C@H](C(=O)NCc2nc(-c3ccc(C(F)(F)F)cc3)cs2)C1)c1ccccc1 | 0.5 µM | 80 µL/min/mg |
| O=c1c2cccc(Oc3ccc(OC(F)(F)F)cc3)c2[nH]c2cc(Cl)cc(F)c12 | 1 µM, pH 7.4 | 6.75 µL/min/mg |
| COc1cnc(Nc2cnnc3ccc(-c4ccc(N5CCN(C)CC5)cc4)cc23)nc1 |  | 93 µL/min/mg |
| N#Cc1ccc(-c2csc(CNC(=O)[C@H]3CCCN(C(=O)COC4CC4)C3)n2)cc1 | 0.5 µM | 49 µL/min/mg |
| CN(CC(=O)Nc1ccc(N(C)c2ccc(Cl)c(F)c2)cc1)c1ccccc1N1CCCC1=O |  | 218 µL/min/mg |
| COCC(=O)N1CCC[C@H](C(=O)NCc2nc(-c3cccnc3)cs2)C1 | 0.5 µM | < 7 µL/min/mg |
| COc1ccc(Oc2ccc3c(=O)c4c(F)cc(Cl)cc4[nH]c3c2)cc1 | 1 µM, pH 7.4 | 12.3 µL/min/mg |
| CC(C)NCCOCC(=O)N1CCC[C@H](C(=O)NCc2nc(-c3ccc(C(F)(F)F)cc3)cs2)C1 | 0.5 µM | 13 µL/min/mg |
| Cc1cc(N2C(=O)NC(C)(C)C2=O)cc(C(F)(F)F)n1 |  | < 7 µL/min/mg |
| CN(C)CCOc1ccc2c(=O)c3c([nH]c2c1)CCCC3 | 1 µM, pH 7.4 | 8.08 µL/min/mg |
| O=C(NCc1nc(-c2ccc(C(F)(F)F)cc2)cs1)[C@H]1CCCN(C(=O)CO[C@H]2CCCNC2)C1 | 0.5 µM | 13 µL/min/mg |
| O=c1c2ccc(Oc3ccc(OC(F)(F)F)cc3)cc2[nH]c2cc(F)c(Cl)cc12 | 1 µM, pH 7.4 | 2.59 µL/min/mg |
| O=C(NCc1nc(-c2ccc(C(F)(F)F)cc2)cs1)[C@H]1CCCN(C(=O)COCCN2CCCCC2)C1 | 0.5 µM | 21 µL/min/mg |
| CCCCN(CCCC)CCCOc1ccc2c(=O)c3c([nH]c2c1)CCCC3 | 1 µM, pH 7.4 | 91.8 µL/min/mg |
| CC1(C)NC(=O)N(c2ccc3c(c2)OC(F)(F)O3)C1=O |  | < 7 µL/min/mg |
| COc1ccc(Cn2cc(CO[C@@H]3O[C@H]4[C@H](OC[C@H]4O)[C@H]3O)nn2)cc1 |  | < 14.4 µL/min/mg |
| O=C(NCc1nc(-c2ccccc2)cs1)[C@H]1CCCN(C(=O)COCC(F)F)C1 | 0.5 µM | 18 µL/min/mg |
| COc1cc(NC(=O)Cn2ccc3ccc(-c4cnn(C)c4)cc32)cc(OC)c1OC |  | 62 µL/min/mg |
